Data set [1] has as its target T1, Metabotropic glutamate receptor 1 (Homo sapiens, UniProt Q13255). The data set can be described thus: Antagonist activity at human mGluR1 receptor expressed in CHO cell membranes assessed as inhibition of L-glutamate-induced calcium mobilization by FLIPR. The data set is classed as functional, cell-based. Put shortly: (§1)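 Human mGluR1a stably expressed in CHO cells; antagonism read as inhibition of the intracellular Ca2+ rise on FLIPR. IC50 is the mean of at least three independent determinations, each run in duplicate, reported ± SEM.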
A general note: Calcium assays in cells follow changes in intracellular calcium, usually with a dye or a luminescent sensor.

The nature of data set [2]: Octanol to water distribution coefficient, log D at pH 7.4. The data set is classed as physicochemical.
Data set [3] in a line: Plasma clearance in rat at 3 mg/kg, po and 1 mg/kg, iv. The data set is classed as ADME, organism-based. Put shortly:
(§2)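 Rats dosed orally at 3 mg/kg and intravenously at 1 mg/kg. Oral bioavailability (F), half-life and total plasma clearance were derived from the plasma profiles.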

Data set [4] has as its target Metabotropic glutamate receptor 5 (Homo sapiens, UniProt P41594). The data set can be described thus: Antagonist activity at human mGluR5 receptor expressed in CHO cell membranes assessed as inhibition of L-glutamate-induced calcium mobilization by FLIPR. The data set is classed as functional, cell-based.
Data set [5] can be described thus: Oral bioavailability in rat at 3 mg/kg. The data set is classed as ADME, organism-based. As to conditions: in vivo. Put shortly:
as §2

Data set [6] is described as follows: Half life in rat at 3 mg/kg, po and 1 mg/kg, iv. The data set is classed as ADME, organism-based. Particulars: in vivo. Put shortly: as §2
The target of data set [7] is Metabotropic glutamate receptor 2 (Homo sapiens, UniProt Q14416). In words: Antagonist activity at human mGluR2 receptor expressed in CHO cell membranes assessed as inhibition of L-glutamate-induced calcium mobilization by FLIPR. The data set is classed as functional, cell-based.
Data set [8] is described as follows: Plasma clearance in rat at 1 mg/kg, po and 0.3 mg/kg, iv. The data set is classed as ADME, organism-based. Put shortly: (§3)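 Rats dosed orally at 1 mg/kg and intravenously at 0.3 mg/kg. Oral bioavailability, half-life and total plasma clearance were derived from the plasma profiles.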
Data set [9] concerns the target Metabotropic glutamate receptor 1 (Rattus norvegicus, UniProt P23385). The data set can be described thus: Antagonist activity at rat mGluR1 receptor expressed in CHO cell membranes assessed as inhibition of L-glutamate-induced calcium mobilization by FLIPR. The data set is classed as functional, cell-based.
Data set [10] deals with Metabotropic glutamate receptor 8 (Homo sapiens, UniProt O00222). The data set can be described thus: Antagonist activity at human mGluR8 receptor expressed in CHO cell membranes assessed as inhibition of L-glutamate-induced calcium mobilization by FLIPR. The data set is classed as functional, cell-based.
Data set [11] deals with Rattus norvegicus. In words: Antipsychotic-like effect in rat assessed as inhibition of MAP-induced prepulse inhibition at 1 mg/kg, po. The data set is classed as functional, organism-based. Also noted: dose 1 mg/kg. Put shortly:
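Rat prepulse inhibition model of methamphetamine-induced disruption. Test article given orally at 1 mg/kg.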

Data set [12] is described as follows: Oral bioavailability in rat at 1 mg/kg. The data set is classed as ADME, organism-based. As to conditions: in vivo. Put shortly: as §3
Another data set relates to Mus musculus. The data set can be described thus: Plasma concentration in mouse at 1 mg/kg, po after 30 mins.
Data set [13] is described as follows: Half life in rat at 1 mg/kg, po and 0.3 mg/kg, iv. The data set is classed as ADME, organism-based. Particulars: in vivo. Put shortly:
as §3

Data set [14] concerns the target T1, Metabotropic glutamate receptor 1. In words: Antagonist activity at human mGluR1 receptor quisqualic acid binding site expressed in CHO cell membranes assessed as inhibition of L-glutamate-induced calcium mobilization by FLIPR. The data set is classed as functional. Put shortly: as §1
A further data set has as its system Brain. The data set can be described thus: Drug uptake in mouse brain at 1 mg/kg, po after 30 mins. As to conditions: in vivo, 0.5 h.
In data set [15] the test system is Rattus norvegicus. The data set can be described thus: Induction of catalepsy in rat at 30 mg/kg, po.

Active and inactive are the calls of the source.

T1 sequence (Q13255 whole entry): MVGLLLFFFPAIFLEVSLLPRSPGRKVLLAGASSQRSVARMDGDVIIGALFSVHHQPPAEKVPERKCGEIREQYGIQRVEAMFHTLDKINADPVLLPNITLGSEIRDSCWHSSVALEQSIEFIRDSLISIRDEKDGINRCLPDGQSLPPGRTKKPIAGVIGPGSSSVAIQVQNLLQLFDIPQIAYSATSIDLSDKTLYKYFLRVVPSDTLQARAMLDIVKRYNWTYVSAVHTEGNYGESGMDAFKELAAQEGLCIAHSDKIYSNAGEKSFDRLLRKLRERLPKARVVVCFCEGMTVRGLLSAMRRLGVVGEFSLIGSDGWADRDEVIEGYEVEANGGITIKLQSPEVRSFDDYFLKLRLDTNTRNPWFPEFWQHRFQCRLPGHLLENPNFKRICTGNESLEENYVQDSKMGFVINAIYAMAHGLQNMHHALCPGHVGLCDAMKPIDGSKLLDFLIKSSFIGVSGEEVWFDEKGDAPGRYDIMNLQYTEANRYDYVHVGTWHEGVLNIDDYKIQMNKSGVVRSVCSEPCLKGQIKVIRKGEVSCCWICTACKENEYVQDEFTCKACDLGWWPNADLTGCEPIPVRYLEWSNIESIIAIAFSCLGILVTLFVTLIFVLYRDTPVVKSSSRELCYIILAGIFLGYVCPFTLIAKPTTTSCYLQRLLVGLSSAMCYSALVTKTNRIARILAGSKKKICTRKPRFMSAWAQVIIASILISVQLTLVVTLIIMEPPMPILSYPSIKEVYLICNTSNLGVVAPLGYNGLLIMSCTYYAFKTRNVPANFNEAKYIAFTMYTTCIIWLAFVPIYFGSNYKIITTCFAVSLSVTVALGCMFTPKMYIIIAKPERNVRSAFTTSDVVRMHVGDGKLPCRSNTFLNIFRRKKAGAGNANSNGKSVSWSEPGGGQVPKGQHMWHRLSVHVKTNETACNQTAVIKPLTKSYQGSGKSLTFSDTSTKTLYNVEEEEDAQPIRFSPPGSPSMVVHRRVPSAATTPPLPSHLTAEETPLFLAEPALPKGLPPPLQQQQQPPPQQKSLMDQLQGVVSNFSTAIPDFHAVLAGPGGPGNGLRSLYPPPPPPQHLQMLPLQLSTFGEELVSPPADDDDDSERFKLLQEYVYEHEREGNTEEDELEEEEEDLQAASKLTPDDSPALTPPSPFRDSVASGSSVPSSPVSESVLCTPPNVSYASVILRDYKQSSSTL
Chain of Metabotropic glutamate receptor 5 (P41594 whole entry): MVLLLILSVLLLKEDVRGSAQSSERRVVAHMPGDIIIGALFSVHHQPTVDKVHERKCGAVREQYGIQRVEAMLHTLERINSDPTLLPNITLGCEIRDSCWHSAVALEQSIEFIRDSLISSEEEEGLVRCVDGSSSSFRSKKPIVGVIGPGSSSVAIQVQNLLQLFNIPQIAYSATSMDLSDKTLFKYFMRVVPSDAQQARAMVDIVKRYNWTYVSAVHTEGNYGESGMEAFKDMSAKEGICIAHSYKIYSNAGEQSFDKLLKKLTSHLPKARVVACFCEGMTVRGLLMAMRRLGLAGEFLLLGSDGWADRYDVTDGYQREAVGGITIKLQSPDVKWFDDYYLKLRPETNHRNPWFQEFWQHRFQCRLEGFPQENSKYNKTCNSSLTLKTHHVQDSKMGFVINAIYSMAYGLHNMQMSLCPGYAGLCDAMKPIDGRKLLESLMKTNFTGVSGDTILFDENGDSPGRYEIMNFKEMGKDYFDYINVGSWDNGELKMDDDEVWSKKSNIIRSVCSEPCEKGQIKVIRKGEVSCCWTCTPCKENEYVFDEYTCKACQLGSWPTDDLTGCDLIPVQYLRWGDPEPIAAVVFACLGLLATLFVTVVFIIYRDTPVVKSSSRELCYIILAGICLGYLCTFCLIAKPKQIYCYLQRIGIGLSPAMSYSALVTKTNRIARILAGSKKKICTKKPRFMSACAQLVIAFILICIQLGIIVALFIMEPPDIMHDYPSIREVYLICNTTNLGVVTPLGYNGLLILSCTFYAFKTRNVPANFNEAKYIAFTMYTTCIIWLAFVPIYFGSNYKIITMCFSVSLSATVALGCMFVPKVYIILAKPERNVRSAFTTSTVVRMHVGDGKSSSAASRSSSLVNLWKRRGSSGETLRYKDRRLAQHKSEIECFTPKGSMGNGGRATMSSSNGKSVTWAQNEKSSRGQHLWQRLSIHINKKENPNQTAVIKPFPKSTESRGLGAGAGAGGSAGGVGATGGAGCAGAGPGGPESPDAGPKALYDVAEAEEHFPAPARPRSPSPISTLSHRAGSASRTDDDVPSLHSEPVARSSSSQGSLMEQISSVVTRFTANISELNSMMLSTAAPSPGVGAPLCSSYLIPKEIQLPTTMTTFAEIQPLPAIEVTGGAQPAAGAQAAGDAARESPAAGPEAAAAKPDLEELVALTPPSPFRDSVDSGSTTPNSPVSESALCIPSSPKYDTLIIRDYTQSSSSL
Chain of Metabotropic glutamate receptor 2 (Q14416 whole entry): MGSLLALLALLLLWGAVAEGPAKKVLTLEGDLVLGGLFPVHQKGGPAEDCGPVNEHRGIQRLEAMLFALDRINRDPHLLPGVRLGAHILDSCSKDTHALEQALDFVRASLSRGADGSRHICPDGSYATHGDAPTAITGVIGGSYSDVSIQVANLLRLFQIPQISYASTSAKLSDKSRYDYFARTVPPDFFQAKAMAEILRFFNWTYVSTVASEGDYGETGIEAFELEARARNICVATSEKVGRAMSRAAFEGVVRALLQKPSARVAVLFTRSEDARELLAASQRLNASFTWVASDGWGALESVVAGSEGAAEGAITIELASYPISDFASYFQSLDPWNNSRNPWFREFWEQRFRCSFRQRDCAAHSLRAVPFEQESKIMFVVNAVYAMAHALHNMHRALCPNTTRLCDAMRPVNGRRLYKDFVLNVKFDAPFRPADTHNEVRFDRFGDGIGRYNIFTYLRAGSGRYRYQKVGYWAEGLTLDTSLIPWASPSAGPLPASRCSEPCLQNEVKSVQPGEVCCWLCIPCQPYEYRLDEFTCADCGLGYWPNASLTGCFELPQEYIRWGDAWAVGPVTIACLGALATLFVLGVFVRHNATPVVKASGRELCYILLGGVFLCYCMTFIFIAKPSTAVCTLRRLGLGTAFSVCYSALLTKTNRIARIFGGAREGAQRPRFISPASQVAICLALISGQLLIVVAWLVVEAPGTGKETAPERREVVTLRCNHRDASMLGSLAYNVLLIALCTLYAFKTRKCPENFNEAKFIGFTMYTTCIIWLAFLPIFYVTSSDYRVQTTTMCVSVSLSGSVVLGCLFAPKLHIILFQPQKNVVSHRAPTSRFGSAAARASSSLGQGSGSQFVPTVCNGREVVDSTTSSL
Chain of Metabotropic glutamate receptor 1 (Rattus norvegicus, UniProt P23385) (P23385 whole entry): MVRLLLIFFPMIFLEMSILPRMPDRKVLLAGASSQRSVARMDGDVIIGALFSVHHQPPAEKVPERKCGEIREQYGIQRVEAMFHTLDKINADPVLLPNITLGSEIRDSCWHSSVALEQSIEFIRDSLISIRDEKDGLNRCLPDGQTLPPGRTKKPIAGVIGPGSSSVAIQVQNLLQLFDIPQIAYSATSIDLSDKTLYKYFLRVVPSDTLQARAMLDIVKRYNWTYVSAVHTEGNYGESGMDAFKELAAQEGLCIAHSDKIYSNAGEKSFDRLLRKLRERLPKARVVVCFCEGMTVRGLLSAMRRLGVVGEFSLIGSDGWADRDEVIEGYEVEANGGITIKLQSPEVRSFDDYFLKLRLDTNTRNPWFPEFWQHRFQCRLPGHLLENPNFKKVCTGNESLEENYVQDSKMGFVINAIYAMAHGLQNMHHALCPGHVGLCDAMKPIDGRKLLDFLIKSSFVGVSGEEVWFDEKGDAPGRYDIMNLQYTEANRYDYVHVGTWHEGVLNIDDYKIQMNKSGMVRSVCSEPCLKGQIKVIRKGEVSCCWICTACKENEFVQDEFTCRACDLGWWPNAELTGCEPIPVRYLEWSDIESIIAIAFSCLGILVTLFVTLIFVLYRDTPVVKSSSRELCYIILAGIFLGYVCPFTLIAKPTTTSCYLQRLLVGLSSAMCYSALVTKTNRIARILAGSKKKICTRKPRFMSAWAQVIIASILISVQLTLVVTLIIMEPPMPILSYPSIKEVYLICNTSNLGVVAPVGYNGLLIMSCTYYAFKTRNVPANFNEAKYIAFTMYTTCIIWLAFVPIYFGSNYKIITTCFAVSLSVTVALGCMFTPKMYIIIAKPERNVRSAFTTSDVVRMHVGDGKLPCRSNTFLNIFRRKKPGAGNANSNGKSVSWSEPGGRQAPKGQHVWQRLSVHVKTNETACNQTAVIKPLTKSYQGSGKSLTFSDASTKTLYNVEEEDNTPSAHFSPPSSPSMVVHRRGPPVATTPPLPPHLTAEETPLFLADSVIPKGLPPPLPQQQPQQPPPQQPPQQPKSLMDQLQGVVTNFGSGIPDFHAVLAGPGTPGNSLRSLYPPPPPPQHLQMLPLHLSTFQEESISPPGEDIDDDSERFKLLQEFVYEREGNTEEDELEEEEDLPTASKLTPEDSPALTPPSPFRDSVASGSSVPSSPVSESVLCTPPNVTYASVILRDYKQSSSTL

On to `CCC(=O)c1ccc(-c2nnn(-c3cccnc3)c2C)cc1`, for which the half-maximal inhibitory concentration (IC50) (usually the concentration that gives 50% inhibition) in data set [1] is 170 nM.
For `Cc1c(-c2ccc3ncccc3c2)nnn1-c1cccnc1`, the IC50 in data set [1] was 4.9 nM.
Still for that read-out and setting: to `Cc1c(-c2ccc(C(=O)N3CCCC3)cc2)nnn1-c1cccnc1` belongs 1800 nM; to `Cc1c(-c2ccc(C(=O)N(C)C(C)C)cc2)nnn1-c1cccnc1`, 880 nM.
Turning to `CC(=O)c1ccc(-c2nnn(-c3cccnc3)c2C)cc1`, the IC50 in data set [1] stood at 470 nM.
On to `Cc1c(-c2ccc3c(c2)CN(C(C)C)C3=O)nnn1-c1cccnc1F`, for which the logD (as a rule, lipophilicity at a set pH, counting ionised and neutral species) in data set [2] stood at 2.2. The same compound had a clearance in data set [3] of 5.9 mL/min/kg. In addition, the IC50 worked out at 2300 nM in data set [4] and 5.5 nM in data set [1]. Besides, the bioavailability – broadly, the share of a dose that reaches the circulation, judged against a reference dose that is usually intravenous – in data set [5] stood at 96%. Besides, the half-life (usually the time needed for the level to fall by half in the phase considered) in [6] was 132 min.
For `Cc1c(-c2ccc3c(c2)CN(C(C)C)C3=O)nnn1-c1ccc(F)cc1F`, the IC50 in [7] was greater than 10000 nM; in data set [9], 3.6 nM; in data set [10], greater than 10000 nM; in data set [14], greater than 10000 nM. In [8], this compound returned a clearance of 20 mL/min/kg. In the data set on Rattus norvegicus [11], the result was Active. Besides, the bioavailability in data set [12] stood at 46%. For the same compound, the concentration at 0.5 h in the data set with Mus musculus worked out at 170 nM. Moreover, the half-life in data set [13] was 42 min. In the data set on Brain, this compound returned a Drug uptake of 0.45 nmol/g. Also, in the data set on Rattus norvegicus [15], the result was inactive.
Turning to `Cc1c(C2=CCN(C(=O)N(C)C(C)C)CC2)nnn1-c1cccnc1F`, the IC50 in data set [4] was greater than 10000 nM. This compound also had a half-life in data set [6] of 12 min.
On to `Cc1c(-c2ccc(C(=O)C3CC3)cc2)nnn1-c1cccnc1`, for which the IC50 in [1] was 22 nM.
In turn, `Cc1c(-c2ccc3c(c2)CN(C2CC2)C3=O)nnn1-c1cccnc1F` returned a logD in data set [2] of 1.9. In [3], the clearance was determined as 8.1 mL/min/kg. Also, the results for the IC50 in [4] and in [1] were 5400 nM and 3.5 nM, respectively. This compound yielded a bioavailability in data set [5] of 100%. In addition, the half-life in data set [6] was 36 min.
On to `Cc1c(-c2cccc(C(=O)OC(C)C)c2)nnn1-c1cccnc1`, for which, in data set [1], the IC50 is 2400 nM.
Still for that read-out and setting: as for `Cc1c(-c2ccc3ccccc3c2)nnn1-c1cccnc1`, the figure is 300 nM; as for `Cc1c(-c2ccc3c(c2)CCC3=O)nnn1-c1cccnc1`, 69 nM.
As for `Cc1c(-c2ccc3c(c2)CC(C)(C)C3=O)nnn1-c1cccnc1`, in data set [1], the IC50 came to 11 nM.
`CCN1Cc2cc(-c3nnn(-c4cccnc4F)c3C)ccc2C1=O` yielded a logD in data set [2] of 1.8. This compound also returned a clearance in data set [3] of 19 mL/min/kg. The IC50 in [4] turned out to be 1100 nM; in [1], 3.3 nM. This compound gave a bioavailability in [5] of 62%. The compound also gave a half-life in data set [6] of 18 min.
`Cc1c(-c2ccc(C(=O)NC(C)C)cc2)nnn1-c1cccnc1`: the IC50 in data set [1] was determined as 210 nM.
In the case of `Cc1c(-c2ccc(C(=O)c3ccccc3)cc2)nnn1-c1cccnc1`, the IC50 in data set [1] was found to be 3900 nM.
As to `Cc1nc2cc(-c3nnn(-c4cccnc4)c3C)ccc2s1`, the IC50 in [1] is 1500 nM.
As for `Cc1c(-c2ccc3[nH]ccc3c2)nnn1-c1cccnc1`, the IC50 in data set [1] was 250 nM.
Same read-out and setting: to `Cc1c(-c2ccc(C(=O)OC(C)C)cc2)nnn1-c1cccnc1` belongs 33 nM; to `Cc1c(-c2ccc3c(c2)CC(C2CC2)C3=O)nnn1-c1cccnc1` (stereo not drawn), 2.6 nM.
Turning to `CCCN1Cc2cc(-c3nnn(-c4cccnc4F)c3C)ccc2C1=O`, the logD in data set [2] is 2.3. For the same compound, the clearance in data set [3] was 5.5 mL/min/kg. In addition, the values for the IC50 in data set [4] and in [1] were 2800 nM and 3.6 nM, respectively. Moreover, in data set [5], the bioavailability is 100%. Further, the half-life in data set [6] was 60 min.

Values taken from ChEMBL document CHEMBL1155999, “Discovery and biological profile of isoindolinone derivatives as novel metabotropic glutamate receptor 1 antagonists: a potential treatment for psychotic disorders” (Bioorg Med Chem Lett, 2009).
